# Runt-SMMHC FRET = blocks binding of human RUNX1 Runt domain to CBFb-SMMHC; Q01196+Q13951; Cerulean-Runt/Venus-CBFb-SMMHC FRET ratio 530/480, 1 h; inhibition, % at 20 µM; 0.74% of 220,000 active; AID 1434;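 active = mean inhibition across duplicate retests at 20 µM reaching about 50%, limit read from the data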;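 note: inhibitors lower the FRET ratio by blocking Runt binding to CBFb-SMMHC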
# proKLK7 act = activators of human kallikrein-7 zymogen. P49862. purified proKLK7, EDANS-DABCYL substrate fluorescence; 100% is mature enzyme control, 0% vehicle. activation, % at 7 µM. 0.9% of 370,000 active. AID 652039;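 active = activation above the mean of all tested compounds plus 3 SD, computed per campaign excluding outliers beyond control limits, cut at about 13% in these data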
# AI-2 QS mod = Vibrio harveyi AI-2 quorum sensing modulation. Vibrio harveyi JMH597 AI-2 luminescence/OD600 ratio, 9 h; active compounds read low; strain lacks LuxN and CqsS sensors; 0 = neutral-control median. activity change, % at 7.5 µM. 0.4% of 300,000 active; in the data active = activity change below about -75%, passing the limit was not always enough; inconclusive = no clear call, values can overlap the other calls;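 note: luminescence divided by OD600 gain over 9 h not by final OD600 alone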
# Runt-CBFb FRET = inhibitors of human RUNX1 Runt domain binding to CBFb; Cerulean-Runt/Venus-CBFb FRET ratio 530/480, 1 h; inhibition, % at 20 µM; Q01196+Q13951; 0.46% of 220,000 active;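 active = inhibition over about 50% at 20 µM in the single-dose screen, limit read from the data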
#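 Schedule: protein complex preformed 1 h, compound exposure 1 h, room temperature, dark; test system: Cerulean-labeled Runt domain protein; amount: 100 nM per protein; buffer or medium: Tris 50 mM pH 7.5, KCl, K2SO4, 0.01% BSA; read-out: loss of energy transfer signal; detection: FRET fluorescence; controls: 5 µM unlabeled CBFb as full-inhibition high control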
# Wee1 stabilizer = human Wee1 degradation inhibition, primary screen. P30291. HeLa Luc-Wee1K328M stability, luciferase luminescence; 100% = proteasome inhibitor MG132 effect. reporter increase, % at 5 µM. 1.2% of 220,000 active;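 active = activation above the mean of all tested compounds plus 3 SD, set per screening run, cut at about 8.8% in these data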;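 note: cells exposed to compound for 20 h before luminescence read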
# Target sequence (P30291 whole entry K328M): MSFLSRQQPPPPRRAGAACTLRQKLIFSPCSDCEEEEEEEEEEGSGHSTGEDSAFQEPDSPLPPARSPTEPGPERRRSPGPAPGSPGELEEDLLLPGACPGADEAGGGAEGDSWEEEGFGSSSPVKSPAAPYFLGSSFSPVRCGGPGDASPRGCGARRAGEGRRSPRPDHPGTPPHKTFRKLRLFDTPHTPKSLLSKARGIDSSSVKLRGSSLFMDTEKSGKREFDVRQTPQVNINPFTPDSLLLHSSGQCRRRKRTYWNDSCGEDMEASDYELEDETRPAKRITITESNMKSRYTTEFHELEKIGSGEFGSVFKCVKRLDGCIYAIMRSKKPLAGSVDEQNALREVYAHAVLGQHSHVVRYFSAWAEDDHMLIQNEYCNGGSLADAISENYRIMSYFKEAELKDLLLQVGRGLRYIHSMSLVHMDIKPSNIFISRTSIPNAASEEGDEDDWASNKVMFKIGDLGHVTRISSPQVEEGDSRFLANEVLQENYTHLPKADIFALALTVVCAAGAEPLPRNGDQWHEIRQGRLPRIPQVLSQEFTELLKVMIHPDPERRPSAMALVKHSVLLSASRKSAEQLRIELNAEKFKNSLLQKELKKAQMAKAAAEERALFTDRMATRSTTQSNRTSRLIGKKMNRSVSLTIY
# RanGTP-Impb inh = inhibitors of RanGTP-importin-beta interaction, primary screen, biochemical, FRET, CFP-Ran, YFP-importin-beta, homogeneous; cell-free CFP-Ran/YFP-importin-beta FRET ratio; 1.1% of 300,000 active; inhibition, % (no concentration beside the values);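 active = more than half of the replicate wells show a fall in the fluorescence ratio signal beyond about 16%, limit read from the data, passing the limit was not always enough; inconclusive = exactly half of the replicate wells pass the set limit; inactive = fewer than half of replicates pass the limit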
# proKLK7 act conf = confirmation of human kallikrein-7 zymogen activators | purified proKLK7, EDANS-DABCYL substrate fluorescence; scaled: vehicle 0, mature enzyme 100 | activation, % at 7 µM | AID 686949 | shares compounds with proKLK7 act | 68% of 3,200 active;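 active = activation, as change over the incubation, above the mean of all tested compounds plus 3 SD, cut at about 13% in these data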
# EDANS interfere = counter-screen for kallikrein-7 activators: EDANS-DABCYL optical interference | shares compounds with proKLK7 act | EDANS-DABCYL substrate fluorescence interference, no enzyme, 4 h; solvent 0%, active enzyme control 100% | activation, % at 7 µM | 80% of 3,200 active;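 active = activation above the all-compound mean plus 3 SD, ignoring values outside control-based bounds, cut at about 4.8% in these data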;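 note: value is the 4 h activation minus the activation read at time zero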
# EDANS interf = optically interferes with EDANS-DABCYL fluorescence, kallikrein-7 activator counter-screen; shares compounds with proKLK7 act; EDANS-DABCYL peptide fluorescence interference, no enzyme; EC50, µM; 20% of 250 active; AID 720493;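 active = compounds that raise the fluorescence signal in this interference counterscreen, with EC50 at or below 10 µM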;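 note: intact quenched peptide substrate alone read at 355 nm excitation and 520 nm emission; signal is fluorescence gain from T0 to T4 after four hours at room temperature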
# Hits are given with their value; – = inactive; ? = inconclusive; · = not tested or not shown. In the library only some 2.9% were active in any assay of this set; here they are far more common.
SMILES,Runt-SMMHC FRET,proKLK7 act,AI-2 QS mod,Runt-CBFb FRET,Wee1 stabilizer,RanGTP-Impb inh,proKLK7 act conf,EDANS interfere,others
COc1cc(OC)c(/C=N/n2c(C)nnc2C)c(OC)c1,–,16,–,–,–,–,–,–,
COc1ccccc1Nc1nc(NCc2ccco2)nc(N)c1[N+](=O)[O-],–,–,·,–,–,?,·,·,
Cc1cc(N(C)Cc2ccccc2)nc2cc(O)ccc12,·,35,–,·,·,–,64,74,
CCCCN(C)C(=O)c1nc2ccccn2c1CN1CCC[C@H]1CO,·,–,–,·,·,–,·,·,
COc1ccc2cc(-c3ccccc3)c(=O)oc2c1,·,23,–,·,·,–,82,74,
COc1ccc2c3c(n(C(=O)OC(C)(C)C)c2c1)C1CC=C(COC(C)=O)CN1CC3 (configuration not stated),·,18,·,·,·,·,–,9.5,
CC(=O)NC(c1ccccc1)c1nc(-c2cc3ccccc3o2)cs1 (configuration not stated),·,–,·,·,·,·,·,·,
COc1cc2c(cc1OC)C(COc1ccc(F)cc1)NCC2 (configuration not stated),·,–,–,·,·,–,·,·,
COc1ccccc1C(=O)NCCCN1CCCC1=O,–,–,–,–,–,–,·,·,
COc1cccc(-c2cc(=O)c3cc(NC(C)=O)ccc3[nH]2)c1,–,25,–,–,–,–,32,32,
Cc1oc2cc3oc(=O)c(CCC(=O)NCCCC(=O)O)c(C)c3cc2c1C,·,14,–,·,·,–,24,22,
COC(=O)c1ccccc1S(=O)(=O)C(C)(C)C,–,–,–,–,–,–,·,·,
Cc1ccc(NC(=O)CSC(C)C(=O)OCc2cc(=O)oc3cc(O)ccc23)cc1 (configuration not stated),·,241,·,·,·,·,314,275,
COC(=O)c1c(C)c2c(C)cc3ccccn3c-2c1C(=O)OC,–,–,–,–,–,–,·,·,
Cc1ccc(S(=O)(=O)NC(C(=O)Oc2ccc3c(C)c(Cl)c(=O)oc3c2)c2ccccc2)cc1 (configuration not stated),59,55,–,64,–,72,69,78,
CCCN1C(=O)c2ccccc2NC1c1ccc(C)cc1 (configuration not stated),–,14.5,–,–,–,–,–,7.3,
O=C(O)c1ccccc1C(=O)NCc1cccnc1,–,–,–,–,–,–,·,·,
CCCCN(C(=O)NC(=O)Nc1ccc(C)cn1)S(C)(=O)=O,–,19,–,–,–,·,–,–,
CSCCC1NC(=S)N(Cc2ccccc2)C1=O (configuration not stated),·,–,–,·,·,–,·,·,
CNS(=O)(=O)c1ccc2c3c(cccc13)C(=O)N2,·,49,–,·,·,–,61,72,
COc1cccc2cc(C(C)N(CCCN3CCOCC3)C(=S)Nc3cccc(C)c3C)oc12 (configuration not stated),–,–,–,–,–,–,·,·,
CNc1cncc(-c2ccc(OC)cc2)n1,·,25,·,·,·,·,49,41,EDANS interf=–
COc1ccc(-c2cc3ccccc3nc2N)cc1OC,·,–,–,·,·,–,·,·,
O=C(Nc1ccc2c(c1)OCO2)c1cc(-c2ccc(O)cc2)on1,·,20,–,·,·,–,21,14,EDANS interf=–
O=C1CC(N2CCN(Cc3ccc4c(c3)OCO4)CC2)C(=O)N1c1cccc(Cl)c1 (configuration not stated),–,–,–,–,–,–,·,·,
SMILES,Runt-SMMHC FRET,proKLK7 act,AI-2 QS mod,Runt-CBFb FRET,Wee1 stabilizer,RanGTP-Impb inh,proKLK7 act conf,EDANS interfere,others
O=c1[nH][nH]c2cc(=O)n(-c3cccc(C(F)(F)F)c3)nc12,–,–,–,–,–,–,·,·,
CCN(CC)C(=O)c1ccc(-c2cccs2)s1,–,–,–,–,–,–,·,·,
Cc1cccn2c(=O)c3cc(C(=O)NCC4CCCO4)c(=N)n(CCN4CCOCC4)c3nc12 (configuration not stated),79,14,–,125,–,106,–,9.4,
COc1ccc2c(c1)[C@]1(C(=O)N2C)C2=C(CCCC2=O)Oc2cc(C)oc(=O)c21,·,–,·,·,·,·,·,·,
CC1CCN(C(=O)NC(=O)c2ccc(Cl)cc2)CC1,·,–,–,·,·,–,·,·,
Cc1oc2c(cc(NS(=O)(=O)c3ccc4c5c(cccc35)C(=O)N4)c3ccccc32)c1C(=O)OC(C)C,–,24,–,·,–,·,57,53,
Cc1cc(OCC(=O)OCC(=O)NCc2ccco2)ccc1Cl,·,–,–,·,·,–,·,·,
Oc1c(CN2CCOCC2)cc(-c2ccccc2)cc1CN1CCOCC1,–,–,–,–,–,–,·,·,
Cc1cccc(-n2c(O)c(C=Nc3ccc(O)cc3)c3ccccc3c2=O)n1,–,18,–,–,–,–,23,23,
O=C1O[C@@H](c2ccccc2)C[C@@H](O)[C@H](O)CCCCc2ccccc21,·,–,·,·,·,·,·,·,
COc1cccc2[nH]c3c(N4CCC5(CC4)OCCO5)ncnc3c12,–,39,–,–,–,–,38,45,
COc1ccc(N2C3=C(C(=O)CC(C)(C)C3)C(c3ccccc3OC)C3=C2CC(C)(C)CC3=O)cc1,81,22,–,–,–,149,–,–,
O=C(CSc1nc2ncccc2[nH]1)Nc1ccc2c(c1)OCO2,–,–,–,–,–,–,·,·,
Cc1ccc(C)n1-c1ccc(N2CCOCC2)cc1,–,–,–,–,–,·,·,·,
CCN1CCCC1CN=Cc1c(O)n(-c2ccccc2)c(=O)c2ccccc12 (configuration not stated),–,16,–,–,–,–,16,18,
CCOC(=O)c1cnc2c(C(=O)OC)cccc2c1NCc1ccco1,–,14,–,–,–,–,15,7.3,EDANS interf=–
NC(=S)c1cc2ccc(O)cc2oc1=O,82,24,–,–,–,147,70,73,
COc1ccc(N2CCN(CCC(=O)c3ccc4ccccc4c3)CC2)cc1,·,21.9,–,·,·,–,15.0,14.7,

# High-throughput results deposited in PubChem by several laboratories.
